A short description of assay [1]: Inhibition of His-tagged full-length Hsp90 (unknown origin)/GST-tagged Cdc37M (unknown origin) interaction after 1 hr by HTRF assay. Also noted: species or system Homo sapiens. The method, boiled down:
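TR-FRET in PBS containing 400 mM KF, pH 7.3. His-tagged full-length Hsp90 and GST-Cdc37M, each 250 nM final, incubated with compound for 1 h at 37 °C. Anti-GST-Cryptate and anti-6His-XL665 then added for a further 0.5 h at 37 °C. Excitation 320 nm, emission 665/620 nm, reported as ratio ×10,000. Negative and blank controls run in each assay.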
For orientation: In TR-FRET formats the signal depends on donor and acceptor labels being close together.

Assay [2] relates to A549. Put plainly: Antiproliferative activity against human A549 cells after 48 hrs by MTT assay. Type of assay: functional, cell-based. To be noted: A549, 48 h. The method, boiled down:
(§1)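 Cells in log phase seeded at about 1.0 × 10^5 cells/mL in 96-well plates, left 12 h at 37 °C, 5% CO2. Compounds dissolved in DMSO, added at 2.5, 5, 10, 20 and 50 µM, 48 h exposure. Absorbance read at 570/630 nm dual wavelength. Survival expressed relative to negative control. IC50 by Bliss method (n = 5), tests done in triplicate.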
On the technique in general: Tetrazolium dyes change colour on reduction, which living cells bring about.

The test system of a further assay is MCF7. The assay can be described thus: Antiproliferative activity against human MCF7 cells after 48 hrs by MTT assay. The settings on record: MCF7, 48 h. Type of assay: functional, cell-based. The method, boiled down:
as §1

The test system of the next assay is HepG2. The assay can be described thus: Antiproliferative activity against human HepG2 cells after 48 hrs by MTT assay. The settings on record: HepG2, 48 h. The class given is functional, cell-based. The gist of the method:
as §1

The next assay concerns HCT-116. Put plainly: Antiproliferative activity against human HCT116 cells after 48 hrs by MTT assay. Type of assay: functional, cell-based. To be noted: HCT-116, 48 h. The method, boiled down:
as §1

Assay [3] is described as follows: Antiproliferative activity against human NCI-460 cells after 48 hrs by MTT assay. Type of assay: functional, cell-based. To be noted: NCI-460, 48 h. The gist of the method: as §1
A short description of assay [4]: Inhibition of HSP90/Cdc37 interaction in human doxorubicin-resistant NCI-H460 cells assessed as reduction in cell proliferation after 48 hrs by MTT assay. To be noted: NCI-H460, 48 h. The gist of the method: as §1
Another assay is filed under the species Homo sapiens. The assay can be described thus: Inhibition of HSP90/Cdc37 interaction assessed as reversal of drug resistance by measuring ratio of IC50 for human doxorubicin-resistant NCI-H460 cells to IC50 for human NCI-H460 cells. The method, boiled down:
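Resistance factor is the ratio of IC50 in NCI-H460/DOX cells to IC50 in parental NCI-H460 cells. […] Values are mean ± SD of five separate experiments. Doxorubicin serves as the positive control.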

Assay [5] has as its system A549. The assay can be described thus: Inhibition of Hsp90/Cdc37 interaction in human A549 cells assessed as downregulation of Cdc37 in immunoprecipitated HSP90 complex at 10 uM after 24 hrs by Western blot analysis. Type of assay: cell-based. The gist of the method: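 A549 cells exposed to 5 and 10 µM for 24 h, geldanamycin 10 µM as comparator. Lysis in 20 mM Tris-HCl pH 7.4, 25 mM NaCl, 2 mM DTT, 20 mM Na2MoO4, 0.1% NP-40 and protease inhibitors. 500 µg protein immunoprecipitated overnight at 4 °C with anti-Hsp90 antibody, captured on protein G agarose, washed five times and boiled. Cdc37 and Hsp90 detected by Western blot, with input also blotted.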

The source made the active and inactive calls. The calls are words filed in the database; no cut-off is given here. A value given as a limit tells only on which side of the number the result lay.

What is called IC50 is the point on the concentration scale where inhibition reaches its midpoint.

Regarding `CCOC(=O)[C@@]1(C)CC[C@]2(C)CC[C@]3(C)C(=CC(=O)[C@@H]4[C@@]5(C)CC[C@H](OC(=O)CCC(=O)Nc6nc7c(Cl)cccc7s6)C(C)(C)[C@@H]5CC[C@]43C)[C@@H]2C1`, the IC50 in [1] was 1.67 µM; with A549 [2], 13.6 µM; with MCF7, 15 µM; with HepG2, 17 µM; in the assay on HCT-116, 15.4 µM; in assay [3] it was 14 µM. Moreover, the IC50 in assay [4] turned out to be 18.1 µM. The Ratio IC50 in the assay listed under Homo sapiens stood at 1.29.

As for `COc1cccc2c1C(=O)c1c(O)c3c(c(O)c1C2=O)C[C@@](O)(C(=O)CO)C[C@@H]3O[C@H]1C[C@H](N)[C@H](O)[C@H](C)O1` [DOXORUBICIN], the results for the half-maximal inhibitory concentration (IC50) in assay [3] and in assay [4] were 5.18 µM and 38 µM, respectively. In addition, the Ratio IC50 in the assay filed under Homo sapiens is 7.33.

For the compound `CCOC(=O)[C@@]1(C)CC[C@]2(C)CC[C@]3(C)C(=CC(=O)[C@@H]4[C@@]5(C)CC[C@H](OC(=O)CCC(=O)Nc6nc7ccccc7s6)C(C)(C)[C@@H]5CC[C@]43C)[C@@H]2C1`, the IC50 in [1] came to 9.09 µM; in the assay on A549 [2] it was 18.8 µM; with MCF7 it was 20.5 µM; with HepG2 it was 25.8 µM; with HCT-116 it was 22.3 µM; in assay [3] it was 16.4 µM. In [4], the IC50 was found to be 19.2 µM. The Ratio IC50 in the assay filed under Homo sapiens is 1.17.

Take `COC1=C2C[C@@H](C)C[C@H](OC)[C@H](O)[C@@H](C)/C=C(\C)[C@H](OC(N)=O)[C@@H](OC)/C=C\C=C(/C)C(=O)NC(=CC1=O)C2=O`: the inhibition entry in the assay on A549 [5] is “inactive”.

For the compound `CCOC(=O)[C@@]1(C)CC[C@]2(C)CC[C@]3(C)C(=CC(=O)[C@@H]4[C@@]5(C)CC[C@H](OC(=O)CCC(=O)Nc6nc7c(F)cccc7s6)C(C)(C)[C@@H]5CC[C@]43C)[C@@H]2C1`, the IC50 in [1] came to 1.05 µM; in the assay on A549 [2], 9.07 µM; in the assay on MCF7 it was 10.9 µM; with HepG2, 12.5 µM; with HCT-116 it was 10.1 µM; in assay [3] it was 12.5 µM. The IC50 in assay [4] is 15.4 µM. In the assay listed under Homo sapiens, the Ratio IC50 was determined as 1.23.

As for `CCOC(=O)[C@@]1(C)CC[C@]2(C)CC[C@]3(C)C(=CC(=O)[C@@H]4[C@@]5(C)CC[C@H](OC(=O)CCC(=O)Nc6nc7ccc(Cl)cc7s6)C(C)(C)[C@@H]5CC[C@]43C)[C@@H]2C1`, the IC50 in assay [1] came out at 0.83 µM; with A549 [2] it was 6.09 µM; in the assay on MCF7 it was 8.66 µM; in the assay on HepG2 it was 12.4 µM; in the assay on HCT-116, 11 µM; in [3] it was 10.6 µM. In [4], the IC50 is 12 µM. In addition, in the assay listed under Homo sapiens, the Ratio IC50 came to 1.13.

Regarding `CC(=O)O[C@H]1CC[C@]2(C)[C@H]3C(=O)C=C4[C@@H]5C[C@@](C)(C(=O)Nc6nc7ccc(F)cc7s6)CC[C@]5(C)CC[C@@]4(C)[C@]3(C)CC[C@H]2C1(C)C`, the IC50 is 54.3 µM in assay [1]; 85.5 µM in the assay with A549 [2]; 71.2 µM with MCF7; 65.6 µM in the assay with HepG2; more than 100 µM in the assay on HCT-116.

As to `CC1(C)[C@@H](O)CC[C@]2(C)[C@H]3C(=O)C=C4[C@@H]5C[C@@](C)(C(=O)Nc6nc7ccccc7s6)CC[C@]5(C)CC[C@@]4(C)[C@]3(C)CC[C@@H]12`, the IC50 in assay [1] came out at 89.5 µM; in the assay on A549 [2], 75.4 µM; in the assay on MCF7, 71.4 µM; in the assay on HepG2, 88 µM; in the assay on HCT-116, 80.7 µM.

Regarding `CC1(C)[C@@H](O)CC[C@]2(C)[C@H]3C(=O)C=C4[C@@H]5C[C@@](C)(C(=O)Nc6nc7ccc(Cl)cc7s6)CC[C@]5(C)CC[C@@]4(C)[C@]3(C)CC[C@@H]12`, the IC50 amounted to 36.9 µM in assay [1]; 22.8 µM in the assay on A549 [2]; 16.5 µM in the assay with MCF7; 21.8 µM in the assay on HepG2; 16.3 µM in the assay with HCT-116.

For `COc1cccc2sc(NC(=O)[C@@]3(C)CC[C@]4(C)CC[C@]5(C)C(=CC(=O)[C@@H]6[C@@]7(C)CC[C@H](O)C(C)(C)[C@@H]7CC[C@]65C)[C@@H]4C3)nc12`, the IC50 in [1] is more than 100 µM; with A549 [2] it was 76 µM; in the assay with MCF7 it was 74.5 µM; in the assay with HepG2 it was 86.3 µM; with HCT-116, 74.7 µM.

Regarding `CCOC(=O)[C@@]1(C)CC[C@]2(C)CC[C@]3(C)C(=CC(=O)[C@@H]4[C@@]5(C)CC[C@H](OC(=O)CCC(=O)Nc6nc7ccc(Br)cc7s6)C(C)(C)[C@@H]5CC[C@]43C)[C@@H]2C1`, the IC50 in [1] amounted to 5.07 µM; with A549 [2] it was 14.2 µM; with MCF7, 16.1 µM; with HepG2, 19 µM; with HCT-116, 15.9 µM.

On to `COc1ccc2nc(NC(=O)[C@@]3(C)CC[C@]4(C)CC[C@]5(C)C(=CC(=O)[C@@H]6[C@@]7(C)CC[C@H](O)C(C)(C)[C@@H]7CC[C@]65C)[C@@H]4C3)sc2c1`, for which the half-inhibitory concentration (IC50) in [1] turned out to be 62.4 µM; in the assay with A549 [2], 51.1 µM; in the assay with MCF7, 52.7 µM; in the assay with HepG2, 60.1 µM; in the assay with HCT-116 it was 54.2 µM.

Consider `CC1(C)[C@@H](O)CC[C@]2(C)[C@H]3C(=O)C=C4[C@@H]5C[C@@](C)(C(=O)Nc6nc7ccc(F)cc7s6)CC[C@]5(C)CC[C@@]4(C)[C@]3(C)CC[C@@H]12`, for which the IC50 came to 32.3 µM in assay [1]; 32.2 µM with A549 [2]; 31.1 µM in the assay on MCF7; 36.4 µM in the assay with HepG2; 31.5 µM in the assay with HCT-116.
